{"source": "paper PMC2847151", "about": "(Neurogenetics, 2009)", "key": {"[1]": {"system": "SH3 domain of the Src-family kinase Lck (LckSH3)", "test": "Fluorescence titration binding of synthetic MED25 peptides to Lck SH3", "conditions": "AblSH3 vs LckSH3"}, "[2]": {"molecular_target": "SH3 domain of the Src-family kinase Lck (LckSH3) (Homo sapiens, UniProt P06239)", "sequence (P06239 61-121 limits assumed)": "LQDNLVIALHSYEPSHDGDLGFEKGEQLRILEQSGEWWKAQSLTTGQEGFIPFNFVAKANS", "test": "Fluorescence titration binding of synthetic MED25 peptides to Lck SH3"}, "[3]": {"molecular_target": "SH3 domain of Abl (AblSH3) (Homo sapiens, UniProt P00519)", "sequence (P00519 61-121 limits assumed)": "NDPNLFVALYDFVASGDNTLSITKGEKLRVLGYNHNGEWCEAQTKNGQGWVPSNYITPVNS", "test": "Fluorescence titration binding of synthetic MED25 peptides to Abl SH3"}, "Pmp22 expression": {"system": "Pmp22 expression", "conditions": "peripheral nerves of Pmp22 transgenic rats; ref [31]; cited from earlier work"}, "Pmp22 transgenic rats": {"system": "Pmp22 transgenic rats", "conditions": "progesterone antagonist, ref [31]; cited from earlier work"}, "Med25 expression": {"system": "Med25 expression", "test": "Med25 qRT-PCR expression in sciatic nerve of treated Pmp22 transgenic", "format": "in vivo, rat", "in_short": "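Pmp22-transgenic rats received a progestin diet (20 mg/kg), a progesterone-receptor antagonist, or placebo (12, 12 and 8 animals). RNA was Trizol-extracted from sciatic nerve. Med25 was quantified by TaqMan qRT-PCR with unlabelled forward/reverse primers and a 5′-FAM probe, in triplicate, normalised to 18S rRNA run in parallel. Runs were repeated with GAPDH as the internal control.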"}}, "data": [{"compound": "Ac-QLPPGPPGAPKPPPAS-NH2 [wild-type MED25, Ac-QLPPGPPGAPKPPPAS-CONH2]", "values": [{"measurement": "binding affinity Abl SH3 compared with Lck SH3 (specificity)", "setting": "[1]", "result": "significantly stronger to Abl than to Lck"}]}, {"compound": "Ac-QLPPGPPGVPKPPPAS-NH2 [mutant, Ac-QLPPGPPGVPKPPPAS-CONH2]", "values": [{"measurement": "binding affinity Abl SH3 compared with Lck SH3 (specificity)", "setting": "[1]", "result": "very similar affinity"}, {"measurement": "Kd", "setting": "[2]", "result": "5.38 ± 1.05", "unit": "µM"}, {"measurement": "Kd", "setting": "[3]", "result": "2910 ± 660", "unit": "nM"}, {"measurement": "affinity for Abl SH3, effect of mutation", "setting": "[3]; mutant vs wild-type peptide", "result": "almost unaltered by the mutation"}]}, {"compound": "CN(C)c1ccc([C@H]2C[C@]3(C)[C@@H](CC[C@]3(O)CCCO)[C@@H]3CCC4=CC(=O)CCC4=C32)cc1", "note": "[onapristone]", "values": [{"measurement": "Pmp22 expression", "setting": "Pmp22 expression", "result": "decreases its expression"}, {"measurement": "phenotype", "setting": "Pmp22 transgenic rats", "result": "improvement of the phenotype"}, {"measurement": "Med25 expression after treatment", "setting": "Med25 expression; Pmp22^++/+ rats, onapristone", "result": "no significant reducing effect"}]}, {"compound": "CC(=O)[C@H]1CC[C@H]2[C@@H]3CCC4=CC(=O)CC[C@]4(C)[C@H]3CC[C@]12C", "note": "[progesterone]", "values": [{"measurement": "Pmp22 expression", "setting": "Pmp22 expression", "result": "increases Pmp22 expression"}, {"measurement": "Med25 expression after treatment", "setting": "Med25 expression; Pmp22^++/+ male rats, progesterone 20 mg/kg diet", "result": "further increase of the Med25 expression"}]}]}
